Here are results for 14 compounds from ChEMBL document CHEMBL5678813, “Optimization of a novel series of N-phenylindoline-5-sulfonamide-based acyl CoA:monoacylglycerol acyltransferase-2 inhibitors: Mitigation of CYP3A4 time-dependent inhibition and phototoxic liabilities” (Bioorg Med Chem, 2015).

As a reminder, the logD is the decadic logarithm of the distribution of all forms, ionised or not, between an organic phase and buffer at a given pH. Higher therefore signals a more lipophilic compound. The term pIC50 denotes −log10 of the IC50, conventionally taken in molar units. Read a high pIC50 as a small IC50. In general, clearance refers to the rate of elimination divided by the concentration. Low values mean a low capacity for elimination, high ones a high capacity for elimination. Usually AUC stands for the area under the concentration-time curve, a measure of exposure. The low end stands for less exposure, the high end for more exposure. One may read the MRT as a mean duration of stay, worked out from the concentration-time curve. What is called bioavailability is the share of a dose that reaches the circulation, judged against a reference dose that is usually intravenous.

One data set has as its target CYP3A4 (Homo sapiens, UniProt P08684). Description: (§1) Time-dependent inhibition of CYP3A4 in human liver microsomes using testosterone as substrate assessed as remaining activity at 30 uM preincubated with compound in presence of NADPH-generating system followed by substrate addition by UPLC analysis relative to control. The conditions noted are these: human liver microsomes, probe testosterone, read-out: Activity. The class given is ADME, Microsome. The method in brief: (§2)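 Compound at 30 µM preincubated at 37 °C with human liver microsomes in pH 7.4 phosphate buffer plus an NADPH-generating system. CYP3A4 activity then measured as testosterone 6β-hydroxylation by UPLC, expressed as % of DMSO control. Remaining activity = preincubated activity ÷ non-preincubated activity × 100; n = 2.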
On the technique in general: Liver microsomes are vesicles of endoplasmic reticulum, rich in cytochrome P450 enzymes.

Data set [1] can be described thus: 1-Octanol/aqueous buffer partition coefficient, logD of the compound at pH 7.4 by HPLC analysis. It counts as physicochemical.
For data set [2], the target named is 2-acylglycerol O-acyltransferase 2 (Homo sapiens, UniProt Q3SYC2). Description: Inhibition of N-terminal FLAG-tagged full-length human MGAT2 expressed in human FreeStyle 293-F cell membrane using 13Cx18oleoyl-CoA and 2-oleoyl-glycerol as substrate preincubated for 60 mins followed by substrate addition and measured after 30 mins by RapidFire mass spectrometric analysis. The class given is cell membranes. The method in brief:
(§3)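 FreeStyle293 cells transfected and harvested after 2 days; total membranes isolated by ultracentrifugation. Reaction started with 13C18 oleoyl-CoA and 2-oleoyl-glycerol (20 µM each), run 30 min at room temperature. Stopped with acetonitrile/formic acid containing 1,2-dioleoyl-glycerol; read by RapidFire/MS.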

The test system of the next data set is NIH3T3. Description: Cytotoxicity against BALB/c mouse 3T3 cells assessed as reduction in cell viability at 6.25 uM incubated for 1 hrs in absence of UV irradiation by Celltiter-Glo assay relative to control. It counts as toxicity, cell-based. Conditions: nih3t3, 1 h; call rule not given here. The method in brief: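 BALB/c 3T3 cells seeded at 2.5 × 10^3 cells/well and grown 1 day. Compound at 6.25 µM in EBSS with 1 mM HEPES, preincubated 1 h. Plate kept dark (–UV) while the paired plate was irradiated. Medium replaced, cultured 24 h more. Viability read as cellular ATP by CellTiter-Glo, % of 1% DMSO control; n = 3, mean ± SD.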
In general terms: In ATP-based viability assays light output follows the ATP content of the culture.

The target in a further data set is Cytochrome P450 3A4 (Homo sapiens, UniProt P08684). The description is as §1. The class given is ADME, Microsome. The conditions noted are these: microsomes, 30 µM. The method in brief:
as §2

A short description of data set [3]: Metabolic stability in mouse liver microsomes assessed as intrinsic clearance at 1 uM incubated for 15 to 30 mins in presence of NADPH-generating system by LC/MS/MS analysis. It counts as ADME, Microsome. Conditions: time 15-30 min, read-out: CLH. The method in brief: (§4)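 Compound at 1 µM with 0.2 mg/mL liver microsomal protein in 50 mM phosphate buffer pH 7.4. Reaction started by NADPH-generating system (5 mM MgCl2, 5 mM glucose-6-phosphate, 0.5 mM β-NADP+, 1.5 U/mL G6PDH). Stopped with acetonitrile at 15 and 30 min and analysed by LC/MS/MS. Velocity taken as slope of concentration–time plot.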

In data set [4] the target is 2-acylglycerol O-acyltransferase 2 (Mus musculus, UniProt Q80W94). Description: Inhibition of N-terminal FLAG-tagged full-length mouse MGAT2 expressed in human FreeStyle 293-F cell membrane using 13Cx18oleoyl-CoA and 2-oleoyl-glycerol as substrate preincubated for 60 mins followed by substrate addition and measured after 30 mins by RapidFire mass spectrometric analysis. The class given is cell membranes. The method in brief:
as §3

A short description of data set [5]: Volume of distribution at steady state in mouse at 0.1 mg/kg, iv administered as cassette dose by LC/MS/MS analysis. It counts as ADME, organism-based. Conditions: in vivo, read-out: Vdss. The method in brief: (§5)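 Non-fasted mice dosed by cassette, iv 0.1 mg/kg or po 1 mg/kg suspended in 0.5% methylcellulose aqueous solution; plasma obtained from blood by centrifugation, deproteinized with acetonitrile, and compound concentrations measured by LC/MS/MS.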

Data set [6] can be described thus: Total clearance in mouse at 0.1 mg/kg, iv administered as cassette dose by LC/MS/MS analysis. It counts as ADME, organism-based. The conditions noted are these: in vivo. The method in brief:
as §5

Data set [7] is described as follows: AUC in mouse at 1 mg/kg, po administered as cassette dose by LC/MS/MS analysis. The conditions noted are these: in vivo. It counts as ADME, organism-based. The method in brief:
as §5

A short description of data set [8]: MRT in mouse at 1 mg/kg, po administered as cassette dose by LC/MS/MS analysis. The conditions noted are these: in vivo. It counts as ADME, organism-based. The method in brief: as §5
Data set [9] can be described thus: Oral bioavailability in mouse at 1 mg/kg administered as cassette dose by LC/MS/MS analysis. The class given is ADME, organism-based. The conditions noted are these: in vivo. The method in brief:
as §5

Data set [10] in a line: Permeability of compound at pH 7.4 by PAMPA assay. The class given is ADME. The conditions noted are these: read-out: permeability. The method in brief:
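Passive permeability measured by PAMPA at pH 7.4.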
Background: The PAMPA barrier holds no transporters, so it reflects passive diffusion.

Data set [11] in a line: Metabolic stability in human liver microsomes assessed as intrinsic clearance at 1 uM incubated for 15 to 30 mins in presence of NADPH-generating system by LC/MS/MS analysis. The conditions noted are these: time 15-30 min, read-out: CLH. It counts as ADME, Microsome. The method in brief: as §4

pIC50: −log10 of the molar value.

CYP3A4, sequence (P08684 whole entry): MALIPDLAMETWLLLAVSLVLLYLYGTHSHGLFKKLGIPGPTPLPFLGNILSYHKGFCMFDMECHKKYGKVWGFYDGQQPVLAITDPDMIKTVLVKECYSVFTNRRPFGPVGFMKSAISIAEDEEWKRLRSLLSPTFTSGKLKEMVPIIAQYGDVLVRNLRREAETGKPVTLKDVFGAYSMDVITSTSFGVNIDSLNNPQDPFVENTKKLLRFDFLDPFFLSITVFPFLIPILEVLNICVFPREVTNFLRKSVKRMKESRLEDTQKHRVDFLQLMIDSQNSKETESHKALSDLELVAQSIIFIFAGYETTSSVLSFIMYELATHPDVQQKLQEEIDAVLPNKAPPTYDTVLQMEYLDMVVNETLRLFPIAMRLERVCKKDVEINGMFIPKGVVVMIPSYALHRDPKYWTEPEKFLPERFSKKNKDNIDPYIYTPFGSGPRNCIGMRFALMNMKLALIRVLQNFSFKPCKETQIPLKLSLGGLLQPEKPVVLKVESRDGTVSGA
2-acylglycerol O-acyltransferase 2 (Homo sapiens, UniProt Q3SYC2), sequence (Q3SYC2 whole entry): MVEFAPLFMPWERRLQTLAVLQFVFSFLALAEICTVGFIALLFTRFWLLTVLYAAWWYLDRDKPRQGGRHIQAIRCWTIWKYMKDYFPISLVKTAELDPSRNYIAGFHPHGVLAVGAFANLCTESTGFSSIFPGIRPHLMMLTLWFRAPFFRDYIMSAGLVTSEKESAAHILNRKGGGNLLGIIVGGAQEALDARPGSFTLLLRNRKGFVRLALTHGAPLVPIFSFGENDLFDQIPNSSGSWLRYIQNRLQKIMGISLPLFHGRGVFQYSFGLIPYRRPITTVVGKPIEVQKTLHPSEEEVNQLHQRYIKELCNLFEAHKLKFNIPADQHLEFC
Cytochrome P450 3A4, sequence (P08684 whole entry): as the sequence (P08684 whole entry) above
2-acylglycerol O-acyltransferase 2 (Mus musculus, UniProt Q80W94), sequence (Q80W94 whole entry): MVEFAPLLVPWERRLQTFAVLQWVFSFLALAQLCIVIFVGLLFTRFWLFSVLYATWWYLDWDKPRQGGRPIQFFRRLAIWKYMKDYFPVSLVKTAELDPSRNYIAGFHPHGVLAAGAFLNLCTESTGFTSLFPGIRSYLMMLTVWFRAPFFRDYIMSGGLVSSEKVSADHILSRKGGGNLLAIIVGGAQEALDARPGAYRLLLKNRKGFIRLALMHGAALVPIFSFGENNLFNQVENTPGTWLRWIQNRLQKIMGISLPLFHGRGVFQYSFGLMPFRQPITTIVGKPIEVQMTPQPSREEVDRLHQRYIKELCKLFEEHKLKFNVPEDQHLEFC

In the case of `O=C1CCCN1c1cc(S(=O)(=O)Nc2c(F)cc(Cl)cc2F)cc2c1N(C(=O)Nc1ccc(C(F)(F)F)cc1)CC2`, the activity at 30 µM on CYP3A4 was determined as 89%. Further, in data set [1], the logD is 3.3. In addition, in data set [2], the pIC50 is 7.52.

In [1], `O=C1CCCN1c1cc(S(=O)(=O)Nc2c(F)cc(Cl)cc2F)cc2c1N(c1ncc(-n3ccc(C(F)(F)F)n3)cn1)CC2` came in with a logD of 3.1. The pIC50 in data set [2] was 8.09. Moreover, the Activity in the data set with NIH3T3 amounted to 105%.

For the compound `O=C1CCCN1c1cc(S(=O)(=O)Nc2c(F)cc(Cl)cc2F)cc2c1N(c1ncc(-c3ccc(C(F)(F)F)cc3)cn1)CC2`, at Cytochrome P450 3A4, the TDI entry is “Not Active”. Also, the logD in data set [1] was determined as 3.8. In [2], this compound gave a pIC50 of 9.16. The Activity in the data set with NIH3T3 is 105%.

In the case of `O=C1CCCN1c1cc(S(=O)(=O)Nc2ccc(F)cc2F)cc2c1N(C(=O)Nc1ccc(C(F)(F)F)cc1)CC2`, the activity at 30 µM at CYP3A4 is 43%. The same compound gave a pIC50 in data set [2] of 8.47.

On to `O=C1CCCN1c1cc(S(=O)(=O)Nc2c(F)cc(Cl)cc2F)cc2c1N(C(=O)OC1CCN(CC(F)(F)C(F)(F)F)CC1)CC2`, for which the activity at 30 µM at CYP3A4 worked out at 82%. The compound further came in with a logD in [1] of 3.8. In data set [2], this compound gave a pIC50 of 7.72.

Turning to `O=C1CCCN1c1cc(S(=O)(=O)Nc2ccc(C(F)(F)F)cc2F)cc2c1N(C(=O)OC1CCN(CC(F)(F)C(F)(F)F)CC1)CC2`, the activity at 30 µM at CYP3A4 is 93%. The same compound gave a logD in data set [1] of 4.1. For the same compound, the pIC50 in [2] was 7.38.

Regarding `Cc1cc(C(F)(F)F)nn1-c1cnc(N2CCc3cc(S(=O)(=O)Nc4c(F)cc(Cl)cc4F)cc(N4CCCC4=O)c32)nc1`, the logD in data set [1] came out at 2.9. Also, the pIC50 in data set [2] is 8.68; in [4], 8.96. Besides, the microsomal CLint at 1 µM in [3] was 27 µL/min/mg. Besides, in the data set with NIH3T3, the Activity turned out to be 112%. Besides, the Vd in data set [5] amounted to 1.02 L/kg. In data set [6], this compound showed a clearance of 7.85 mL/min/kg. The area under the curve (AUC) in data set [7] was found to be 1120 ng·h/mL. The compound also returned an MRT in [8] of 2.6 h. For the same compound, in data set [9], the bioavailability is 52%. For the same compound, the Papp in data set [10] was determined as 18.5 ×10⁻⁶ cm/s.

Turning to `O=C1CCCN1c1cc(S(=O)(=O)Nc2c(F)cc(Cl)cc2F)cc2c1N(c1ccc(-c3ccc(C(F)(F)F)cc3)cc1)CC2`, the TDI entry at Cytochrome P450 3A4 is reported as “Not Active”. The logD in data set [1] stood at 4.5. This compound also gave a pIC50 in [2] of 9.60. In addition, the Activity with NIH3T3 was found to be 95%.

In [1], `Cn1nc(C(F)(F)F)cc1-c1cnc(N2CCc3cc(S(=O)(=O)Nc4c(F)cc(Cl)cc4F)cc(N4CCNC4=O)c32)nc1` returned a logD of 2.7. The pIC50 in [2] is 8.43; in data set [4], 8.72. In addition, the microsomal CLint at 1 µM stood at 33 µL/min/mg in [3] and 4 µL/min/mg in data set [11]. Besides, in the data set with NIH3T3, the Activity is listed as 111%. The Vd in [5] is 1.96 L/kg. The compound further had a clearance in data set [6] of 39.5 mL/min/kg. In addition, the AUC in data set [7] is 72 ng·h/mL. In data set [8], this compound gave an MRT of 2.3 h. This compound also gave a bioavailability in [9] of 16%. In addition, in data set [10], the Papp was 4 ×10⁻⁶ cm/s.

In the case of `O=C1CCCN1c1cc(S(=O)(=O)Nc2c(F)cc(F)cc2F)cc2c1N(C(=O)OC1CCN(CC(F)(F)C(F)(F)F)CC1)CC2`, on CYP3A4, the activity at 30 µM turned out to be 95%. Moreover, in data set [1], the logD was determined as 3.4. Further, the pIC50 in data set [2] was 7.12.

In [1], `O=C1CCCN1c1cc(S(=O)(=O)Nc2c(F)cc(Cl)cc2F)cc2c1N(c1ncc(-n3cc(C(F)(F)F)cn3)cn1)CC2` showed a logD of 3.1. For the same compound, the pIC50 in [2] is 8.21. Further, the Activity with NIH3T3 is given as 109%.

As for `O=C1CCCN1c1cc(S(=O)(=O)Nc2c(F)cc(Cl)cc2F)cc2c1N(c1ncc(-c3ccc(C(F)(F)F)cc3F)cn1)CC2`, the logD in data set [1] worked out at 4.1. Moreover, in data set [2], the pIC50 was 9.38. Also, the Activity in the data set on NIH3T3 was determined as 98%.

For `CC(=O)Nc1cc(S(=O)(=O)Nc2ccc(F)cc2F)cc2c1N(CCc1ccccc1)CC2`, the activity at 30 µM at CYP3A4 was 13%. Also, in data set [2], the pIC50 was 9.00.

On to `O=C1CCCN1c1cc(S(=O)(=O)Nc2ccc(F)cc2F)cc2c1N(C(=O)OC1CCN(CC(F)(F)C(F)(F)F)CC1)CC2`, for which the activity at 30 µM on CYP3A4 was found to be 59%. This compound also registered a logD in data set [1] of 3.7. In [2], the pIC50 was 8.39.
